The results in this text go back to ChEMBL document CHEMBL1153829, “Exploiting chemical libraries, structure, and genomics in the search for kinase inhibitors” (Science, 1998).

The target of test [1] is Cyclin-dependent kinase 1/cyclin B1 (Homo sapiens, UniProt P06493). Put plainly: Inhibition of human cdc2/cyclin B assessed as [32P] incorporation in histone H1 from [gamma32P]ATP. Format: protein-complex assay.
Test [2] deals with Saccharomyces cerevisiae. Put plainly: Increase in UB14 mRNA level in delta snq2, delta pdr5 and delta erg6 knock out yeast YRP1 at 25 µM after 2 hrs by high-density oligonucleotide array. It is filed as functional, organism-based. Conditions: […]. The method, boiled down:
(§1)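 Drug-sensitized S. cerevisiae cultures grown to late logarithmic phase, then exposed to 25 μM inhibitor for 2 h. Polyadenylated mRNA isolated, converted to biotin-labeled cRNA and hybridized to a set of four high-density arrays carrying more than 260,000 25-nucleotide oligomers. Transcripts scored as changed when they shifted more than twofold in triplicate hybridizations for each of two independent experiments.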

Test [3] deals with Serine/threonine-protein kinase CAK1 (Saccharomyces cerevisiae S288c, UniProt P43568). Put plainly: Inhibition of yeast W303 Cak1 phosphorylation assessed as [32P] incorporation in histone H1 from [gamma32P]ATP by scintillation counting.
The target in test [4] is Cyclin-dependent protein kinase PHO85 (Saccharomyces cerevisiae S288c, UniProt P17157). Put plainly: Inhibition of yeast W303 Pho85 phosphorylation assessed as [32P] incorporation in histone H1 from [gamma32P]ATP by scintillation counting.
In test [5] the test system is Saccharomyces cerevisiae. Put plainly: Increase in YBR296c mRNA level in delta snq2, delta pdr5 and delta erg6 knock out yeast YRP1 at 25 µM after 2 hrs by high-density oligonucleotide array. Format: functional, organism-based. Conditions: 25 M. An outline of the steps:
as §1

For test [6], the target named is Serine/threonine-protein kinase KIN28 (Saccharomyces cerevisiae S288c, UniProt P06242). Put plainly: Inhibition of yeast W303 Kin28 phosphorylation assessed as [32P] incorporation in histone H1 from [gamma32P]ATP by scintillation counting.
Test [7] deals with Saccharomyces cerevisiae. Put plainly: Increase in CTT1 mRNA level in delta snq2, delta pdr5 and delta erg6 knock out yeast YRP1 at 25 µM after 2 hrs by high-density oligonucleotide array. The conditions noted are these: 25 M. Format: functional, organism-based. An outline of the steps: as §1
In test [8] the test system is Saccharomyces cerevisiae. Put plainly: Increase in PHO81 mRNA level in delta snq2, delta pdr5 and delta erg6 knock out yeast YRP1 at 25 µM after 2 hrs by high-density oligonucleotide array. The conditions noted are these: 25 M. Format: functional, organism-based. The method, boiled down: as §1
Test [9] concerns Saccharomyces cerevisiae. Put plainly: Increase in HSP12 mRNA level in delta snq2, delta pdr5 and delta erg6 knock out yeast YRP1 at 25 µM after 2 hrs by high-density oligonucleotide array. Format: functional, organism-based. The conditions noted are these: […]. The method, boiled down:
as §1

In test [10] the target is Meiotic mRNA stability protein kinase SSN3 (Saccharomyces cerevisiae S288c, UniProt P39073). Put plainly: Inhibition of yeast W303 Srb10 phosphorylation assessed as [32P] incorporation in histone H1 from [gamma32P]ATP by scintillation counting.
Test [11] relates to Saccharomyces cerevisiae. Put plainly: Increase in PHO84 mRNA level in delta snq2, delta pdr5 and delta erg6 knock out yeast YRP1 at 25 µM after 2 hrs by high-density oligonucleotide array. Conditions: […]. Format: functional, organism-based. The method, boiled down: as §1
Test [12] concerns Saccharomyces cerevisiae. Put plainly: Increase in PCL5 mRNA level in delta snq2, delta pdr5 and delta erg6 knock out yeast YRP1 at 25 µM after 2 hrs by high-density oligonucleotide array. Format: functional, organism-based. The conditions noted are these: […]. An outline of the steps:
as §1

For test [13], the system named is Saccharomyces cerevisiae. Put plainly: Increase in PHO8 mRNA level in delta snq2, delta pdr5 and delta erg6 knock out yeast YRP1 at 25 µM after 2 hrs by high-density oligonucleotide array. It is filed as functional, organism-based. Conditions: […]. An outline of the steps: as §1
Test [14] relates to Saccharomyces cerevisiae. Put plainly: Increase in PHO80 mRNA level in delta snq2, delta pdr5 and delta erg6 knock out yeast YRP1 at 25 µM after 2 hrs by high-density oligonucleotide array. Format: functional, organism-based. Conditions: […]. The method, boiled down: as §1
Test [15] concerns Saccharomyces cerevisiae. Put plainly: Increase in PHO5 mRNA level in delta snq2, delta pdr5 and delta erg6 knock out yeast YRP1 at 25 µM after 2 hrs by high-density oligonucleotide array. Format: functional, organism-based. Conditions: […]. An outline of the steps:
as §1

The subject of test [16] is Saccharomyces cerevisiae. Put plainly: Growth inhibition of delta snq2, delta pdr5 and delta erg6 knock out yeast YRP1 assessed as synchronization by FACS analysis. It is filed as functional, organism-based. (In general: Flow cytometry measures light scatter and fluorescence of single cells or particles in a stream.)
The test system of test [17] is Saccharomyces cerevisiae. Put plainly: Growth inhibition of delta snq2, delta pdr5 and delta erg6 knock out yeast YRP1 assessed as induction of uniform arrest morphology. Format: functional, organism-based.
Test [18] deals with Saccharomyces cerevisiae. Put plainly: Growth inhibition of delta snq2, delta pdr5 and delta erg6 knock out yeast YRP1 after 2 hrs. It is filed as functional.
Test [19] concerns the target T1, Cyclin-dependent kinase 1 (Saccharomyces cerevisiae S288c, UniProt P00546). Put plainly: Inhibition of yeast W303 cdc28 phosphorylation assessed as [32P] incorporation in histone H1 from [gamma32P]ATP by scintillation counting.
The subject of test [20] is MRC5. Put plainly: Cell cycle arrest in human MRC5 cells assessed as accumulation at G2/M phase at high concentration after 18 hrs by FACS analysis. Format: functional, cell-based.
In test [21] the test system is MRC5. Put plainly: Cell cycle arrest in human MRC5 cells assessed as accumulation at G1/S phase at high concentration after 18 hrs by FACS analysis. Format: functional, cell-based.
Test [22] has as its system MRC5. Put plainly: Cell cycle arrest in human MRC5 cells assessed as accumulation at G1/S phase at low concentration after 18 hrs by FACS analysis. It is filed as functional, cell-based.
Test [23] addresses Cyclin-dependent kinase 4/cyclin D1 (Homo sapiens, UniProt P11802). Put plainly: Inhibition of human cdk4/cyclin D1. It is filed as protein-complex assay.
For test [24], the target named is c-Jun N-terminal kinase, JNK (Homo sapiens, UniProt P45983+P53779+P45984). Put plainly: Inhibition of human JNK.
For test [25], the target named is Protein kinase C gamma type (Homo sapiens, UniProt P05129). Put plainly: Inhibition of human PKCgamma.
The target in test [26] is Protein kinase C eta type (Homo sapiens, UniProt P24723). Put plainly: Inhibition of human PKCeta.
The nature of test [27]: Inhibition of human casein kinase 1.
A short description of test [28]: Inhibition of human cGMP-dependent protein kinase.
Test [29] addresses Protein kinase C delta type (Homo sapiens, UniProt Q05655). Put plainly: Inhibition of human PKCdelta.
In the next test the target is Casein kinase 2 (Homo sapiens, UniProt P67870+P68400+P19784+Q8NEV1). Put plainly: Inhibition of human casein kinase 2. It is filed as protein assay.
The nature of test [30]: Inhibition of human Raf kinase.
The target in test [31] is T2, Protein kinase C beta type (Homo sapiens, UniProt P05771). Put plainly: Inhibition of human PKCbeta1.
T2 sequence (P05771 whole entry): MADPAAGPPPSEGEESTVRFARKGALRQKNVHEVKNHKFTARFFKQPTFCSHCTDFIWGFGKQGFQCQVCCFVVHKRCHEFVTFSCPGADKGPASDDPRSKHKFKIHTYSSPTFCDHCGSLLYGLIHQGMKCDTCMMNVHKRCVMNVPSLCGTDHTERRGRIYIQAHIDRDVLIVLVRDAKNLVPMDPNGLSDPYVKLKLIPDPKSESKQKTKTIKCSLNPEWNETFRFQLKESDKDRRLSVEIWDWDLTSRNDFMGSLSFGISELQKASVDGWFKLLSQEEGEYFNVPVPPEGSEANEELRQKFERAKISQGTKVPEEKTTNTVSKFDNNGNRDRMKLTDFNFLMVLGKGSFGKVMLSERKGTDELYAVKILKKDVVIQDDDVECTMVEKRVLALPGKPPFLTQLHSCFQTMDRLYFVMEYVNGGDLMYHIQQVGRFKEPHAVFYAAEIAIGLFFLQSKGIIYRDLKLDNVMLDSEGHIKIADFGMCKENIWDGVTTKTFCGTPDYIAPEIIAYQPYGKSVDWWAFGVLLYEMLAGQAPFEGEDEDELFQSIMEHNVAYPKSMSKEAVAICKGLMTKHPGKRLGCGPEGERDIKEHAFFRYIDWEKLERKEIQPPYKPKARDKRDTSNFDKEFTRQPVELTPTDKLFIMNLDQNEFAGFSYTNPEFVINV
In test [32] the target is Glycogen synthase kinase-3 beta (Homo sapiens, UniProt P49841). Put plainly: Inhibition of human GSK3-beta.
Test [33] concerns the target Mitogen-activated protein kinase 3 (Homo sapiens, UniProt P27361). Put plainly: Inhibition of human Erk1.
In test [34] the target is Protein kinase C epsilon type (Homo sapiens, UniProt Q02156). Put plainly: Inhibition of human PKCepsilon.
A short description of test [35]: Inhibition of human cAMP-dependent protein kinase.
In test [36] the target is T2, Protein kinase C beta type. Put plainly: Inhibition of human PKCbeta2.
Test [37] deals with Protein kinase C zeta type (Homo sapiens, UniProt Q05513). Put plainly: Inhibition of human PKCzeta.
Chain of Protein kinase C zeta type (Q05513 whole entry): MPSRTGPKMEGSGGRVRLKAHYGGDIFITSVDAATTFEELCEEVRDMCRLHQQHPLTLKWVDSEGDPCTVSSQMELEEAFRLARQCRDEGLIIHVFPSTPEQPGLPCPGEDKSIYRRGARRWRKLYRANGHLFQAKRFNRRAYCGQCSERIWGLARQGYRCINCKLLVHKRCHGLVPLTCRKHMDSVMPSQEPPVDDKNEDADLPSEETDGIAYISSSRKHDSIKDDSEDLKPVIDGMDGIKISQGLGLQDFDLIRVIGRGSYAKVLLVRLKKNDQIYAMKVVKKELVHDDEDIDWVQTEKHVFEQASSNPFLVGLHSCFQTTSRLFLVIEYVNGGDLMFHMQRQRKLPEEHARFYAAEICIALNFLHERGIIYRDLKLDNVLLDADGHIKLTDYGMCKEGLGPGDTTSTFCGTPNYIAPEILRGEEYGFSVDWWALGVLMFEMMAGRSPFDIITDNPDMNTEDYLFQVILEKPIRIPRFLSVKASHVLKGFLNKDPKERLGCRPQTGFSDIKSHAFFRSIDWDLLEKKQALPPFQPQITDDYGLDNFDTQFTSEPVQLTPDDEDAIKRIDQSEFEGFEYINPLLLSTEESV
Test [38] is described as follows: Inhibition of human v-abl.
The target in test [39] is Protein kinase C alpha type (Homo sapiens, UniProt P17252). Put plainly: Inhibition of human PKCalpha.
The target in test [40] is Cyclin-dependent kinase 5/CDK5 activator 1 (Homo sapiens, UniProt Q00535). Put plainly: Inhibition of human cdk5/p35. It is filed as protein-complex assay.
Test [41] has as its target T1, Cyclin-dependent kinase 1. Put plainly: Inhibition of Saccharomyces cerevisiae cdc28.
Test [42] addresses T3, Cdc2 (Patiria pectinifera, UniProt Q17066). Put plainly: Inhibition of starfish cdc2/cyclin B assessed as [32P] incorporation in histone H1 from 150 µM [gamma32P]ATP.
Another test deals with KM12. Put plainly: Growth inhibition human KM12 cells. It is filed as functional.
The target of test [43] is T3, Cdc2. Put plainly: Inhibition of starfish cdc2/cyclin B assessed as [32P] incorporation in histone H1 from 1.5 mM [gamma32P]ATP.
For another test, the target named is Insulin receptor (Homo sapiens, UniProt P06213). Put plainly: Inhibition of human insulin receptor.
Test [44] can be described thus: Growth inhibition human NCI60 cells. It is filed as functional.
The target in test [45] is T4, Cyclin-dependent kinase 2 (Homo sapiens, UniProt P24941). Put plainly: Inhibition of human cdk2/cyclin A.
The next test has as its system NCI-H522. Put plainly: Growth inhibition human NCI-H522 cells. Format: functional.
Test [46] deals with T4, Cyclin-dependent kinase 2. Put plainly: Inhibition of human cdk2/cyclin E.

The IC50 is the concentration needed to halve the response being measured. A word on the GI50: it is the concentration at which growth is held to half of that of the control. Read a high GI50 as lower sensitivity of the cells.

Active and inactive are the calls of the source. No cut-off for these calls is given here. A value given as a limit tells only on which side of the number the result lay.

Chain of Mitogen-activated protein kinase 3 (P27361 whole entry): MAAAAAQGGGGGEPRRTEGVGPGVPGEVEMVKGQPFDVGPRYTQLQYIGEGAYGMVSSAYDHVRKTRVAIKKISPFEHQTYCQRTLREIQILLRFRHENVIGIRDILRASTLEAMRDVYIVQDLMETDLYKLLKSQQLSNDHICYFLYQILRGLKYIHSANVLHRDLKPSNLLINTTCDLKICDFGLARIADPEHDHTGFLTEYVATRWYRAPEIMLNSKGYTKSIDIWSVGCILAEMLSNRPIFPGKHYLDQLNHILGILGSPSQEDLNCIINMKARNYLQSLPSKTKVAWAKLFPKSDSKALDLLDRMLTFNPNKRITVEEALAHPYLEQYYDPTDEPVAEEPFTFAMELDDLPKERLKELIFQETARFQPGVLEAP
T3 sequence (Q17066 whole entry): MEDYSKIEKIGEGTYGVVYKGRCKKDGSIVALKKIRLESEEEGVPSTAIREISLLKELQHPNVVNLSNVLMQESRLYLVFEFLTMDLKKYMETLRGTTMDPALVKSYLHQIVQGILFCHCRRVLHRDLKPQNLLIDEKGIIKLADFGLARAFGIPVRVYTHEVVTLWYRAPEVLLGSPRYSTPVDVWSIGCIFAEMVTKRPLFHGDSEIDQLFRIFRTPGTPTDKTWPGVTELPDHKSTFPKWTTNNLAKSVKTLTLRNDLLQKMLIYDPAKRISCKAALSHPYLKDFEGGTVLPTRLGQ
Chain of Cyclin-dependent kinase 4/cyclin D1 (P11802 whole entry): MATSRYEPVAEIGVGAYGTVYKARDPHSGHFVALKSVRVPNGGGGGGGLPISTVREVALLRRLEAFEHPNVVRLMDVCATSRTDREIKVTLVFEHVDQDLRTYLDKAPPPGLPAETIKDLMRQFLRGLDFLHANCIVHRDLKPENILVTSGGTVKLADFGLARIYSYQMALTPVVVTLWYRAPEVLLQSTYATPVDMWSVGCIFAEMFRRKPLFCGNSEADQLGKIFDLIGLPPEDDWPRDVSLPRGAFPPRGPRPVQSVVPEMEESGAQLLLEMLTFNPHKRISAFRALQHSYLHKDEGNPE
Chain of Cyclin-dependent kinase 4/cyclin D1 (P24385 whole entry, further chain): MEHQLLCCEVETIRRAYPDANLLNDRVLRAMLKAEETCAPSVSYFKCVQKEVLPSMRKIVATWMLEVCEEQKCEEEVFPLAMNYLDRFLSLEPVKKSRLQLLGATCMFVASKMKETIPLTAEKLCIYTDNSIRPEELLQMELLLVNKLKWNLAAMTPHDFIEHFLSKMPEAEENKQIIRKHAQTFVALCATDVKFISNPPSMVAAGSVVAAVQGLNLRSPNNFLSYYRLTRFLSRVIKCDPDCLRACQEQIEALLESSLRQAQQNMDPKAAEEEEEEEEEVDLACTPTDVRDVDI
Chain of Protein kinase C delta type (Q05655 whole entry): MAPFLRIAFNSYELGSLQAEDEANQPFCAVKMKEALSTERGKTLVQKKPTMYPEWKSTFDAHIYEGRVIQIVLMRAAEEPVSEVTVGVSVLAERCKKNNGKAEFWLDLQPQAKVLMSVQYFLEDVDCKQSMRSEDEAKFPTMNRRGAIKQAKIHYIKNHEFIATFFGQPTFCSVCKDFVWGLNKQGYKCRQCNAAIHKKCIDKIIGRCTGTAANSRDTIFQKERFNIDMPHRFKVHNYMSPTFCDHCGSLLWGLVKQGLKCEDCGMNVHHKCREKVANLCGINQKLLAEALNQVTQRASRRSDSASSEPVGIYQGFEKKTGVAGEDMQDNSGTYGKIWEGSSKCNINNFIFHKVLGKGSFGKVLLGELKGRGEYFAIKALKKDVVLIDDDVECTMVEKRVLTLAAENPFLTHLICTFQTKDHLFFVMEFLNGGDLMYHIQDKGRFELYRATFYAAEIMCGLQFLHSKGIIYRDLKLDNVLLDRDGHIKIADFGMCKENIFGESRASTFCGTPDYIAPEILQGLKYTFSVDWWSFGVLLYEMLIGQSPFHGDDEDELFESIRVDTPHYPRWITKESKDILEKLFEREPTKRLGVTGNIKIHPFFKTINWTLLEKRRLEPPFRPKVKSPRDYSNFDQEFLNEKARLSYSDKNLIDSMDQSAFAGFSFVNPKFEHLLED
T1 sequence (P00546 whole entry): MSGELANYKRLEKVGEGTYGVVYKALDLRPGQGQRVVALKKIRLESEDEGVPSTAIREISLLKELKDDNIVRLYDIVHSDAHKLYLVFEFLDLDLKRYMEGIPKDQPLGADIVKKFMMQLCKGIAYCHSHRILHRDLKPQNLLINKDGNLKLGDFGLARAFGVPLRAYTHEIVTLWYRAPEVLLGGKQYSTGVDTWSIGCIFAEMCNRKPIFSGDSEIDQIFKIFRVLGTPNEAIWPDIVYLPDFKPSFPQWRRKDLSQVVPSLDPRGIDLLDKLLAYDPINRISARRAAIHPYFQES

In the case of `CC(C)n1cnc2c(Nc3cccc(Cl)c3)nc(NCCO)nc21`, the concentration for half-maximal inhibition (IC50) in [1] is 0.34 µM.

As to `CC(C)n1cnc2c(N(C)c3cccc(Cl)c3)nc(NCCO)nc21`, the outcome in the test on Saccharomyces cerevisiae [2], in the test on Saccharomyces cerevisiae [5], with Saccharomyces cerevisiae [7], in the test on Saccharomyces cerevisiae [8], in the test on Saccharomyces cerevisiae [9] and in the test with Saccharomyces cerevisiae [11] was inactive. For the same molecule, the result with Saccharomyces cerevisiae [12], in the test with Saccharomyces cerevisiae [13], in the test with Saccharomyces cerevisiae [14], with Saccharomyces cerevisiae [15], in the test with Saccharomyces cerevisiae [16] and with Saccharomyces cerevisiae [17] was inactive. The IC50 in test [3], in [4], in test [6], in test [10] and in test [19] was more than 500 µM each time. Also, the GI50 with Saccharomyces cerevisiae [18] was found to be 200 µM.

On to `COc1ccc(CNc2nc(N(CCO)CCO)nc3c2ncn3C(C)C)cc1`, for which the outcome in the test on MRC5 [20], in the test on MRC5 [21] and with MRC5 [22] was Active.

`CC(C)[C@H](CO)Nc1nc(Nc2ccc(C(=O)O)c(Cl)c2)c2ncn(C(C)C)c2n1` [PURVALANOL B]: the IC50 in test [23] is more than 10 µM; in test [24], more than 10 µM; in [25], more than 100 µM; in [26], more than 100 µM; in [27] it was more than 3.33 µM; in [28], more than 100 µM. The concentration for half-maximal inhibition (IC50) in [29] is more than 100 µM; against Casein kinase 2, more than 10 µM; in test [30], more than 10 µM; in test [31], more than 100 µM; in [32], more than 10 µM; in [33], 3.33 µM. Further, the concentration for half-maximal inhibition (IC50) in test [34] is more than 100 µM; in [35], 3.8 µM; in test [36], more than 100 µM; in test [37], more than 100 µM; in [38], more than 100 µM; in [39] it was more than 100 µM.

With `CC(C)[C@H](CO)Nc1nc(Nc2cccc(Cl)c2)c2ncn(C(C)C)c2n1` [PURVALANOLA], the IC50 in test [23] is 0.85 µM; in [40], 0.075 µM; in test [24], more than 1 µM; in [41], 0.08 µM; in test [25] it was more than 10 µM; in [26], more than 100 µM. Also, the half-maximal inhibitory concentration (IC50) was 0.04 µM on Cdc2 [42]; more than 3.33 µM in test [27]; more than 10 µM in test [28]; more than 100 µM in [29]; 0.5 µM on Cdc2 [43]; more than 10 µM against Casein kinase 2. Moreover, the half-inhibitory concentration (IC50) was more than 1 µM in [30]; more than 10 µM in test [31]; more than 10 µM in test [32]; 9 µM in [33]; 5 µM on Insulin receptor; more than 100 µM in [34]. Further, the IC50 in test [35] is 9 µM; in test [45] it was 0.07 µM; in test [36] it was more than 10 µM; in test [37] it was more than 100 µM; in [38] it was more than 10 µM; in [39] it was more than 10 µM. Moreover, the half-maximal inhibitory concentration (IC50) in test [46] amounted to 0.035 µM. The concentration for 50% growth inhibition (GI50) stood at 0.076 µM in the test on KM12, 2 µM in test [44] and 0.347 µM with NCI-H522.
